Data published in ChEMBL document CHEMBL3616436, “Synthesis, cytotoxicity and antimicrobial activity of thiourea derivatives incorporating 3-(trifluoromethyl)phenyl moiety” (Eur J Med Chem, 2015).
In brackets after ≈: the same amount, converted by molar mass. Activity calls are given as the source filed them. The calls are words filed in the database; no cut-off is given here.

Tests used:
[1] = Cytotoxicity against human MT4 cells; format: cell-based
[2] = tested on: Vesicular stomatitis virus; assay: Antiviral activity against Vesicular stomatitis virus ATCC VR 1540 infected in African green monkey Vero 76 cells assessed as reduction of virus-plaque formation after 2 days by crystal violet staining; format: functional, organism-based; conditions: ATCC VR 1540, Vero, 48 h
[3] = tested on: Human immunodeficiency virus 1; assay: Antiviral activity against HIV1 3B infected in human MT4 cells assessed as protection against virus-induced cytopathogenicity by MTT assay; format: functional, organism-based; conditions: Human immunodeficiency virus 1, 3B
[4] = Cytotoxicity against bovine MDBK cells assessed as cell viability after 48 to 96 hrs by MTT assay; format: cell-based, Bos taurus; conditions: cattle
[5] = Antiviral activity against Bovine viral diarrhea virus 1-NADL ATCC VR-534 infected in MDBK cells assessed as protection against virus-induced cytopathogenicity after 3 to 4 days by MTT assay; format: functional, cell-based; conditions: Bovine viral diarrhea virus isolates and strains, ATCC VR-534, MDBK
How it was run: (§1)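 Cells seeded in 96-well plates (BHK 5x10^4, MDBK 3x10^4 cells/well), grown overnight to confluence, infected at m.o.i. 0.01 (BHK for Reo-1, MDBK for BVDV); serial compound dilutions in maintenance medium with 0.5% inactivated FBS added after 1 h; viability by MTT after 3–4 days at 37°C; EC50 for 50% protection by linear regression.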

[6] = Cytotoxicity against BHK cells assessed as cell viability after 48 to 96 hrs by MTT assay; format: cell-based, Mesocricetus auratus; conditions: hamster
[7] = tested on: Yellow fever virus; assay: Antiviral activity against Yellow fever virus 17D infected in BHK cells assessed as protection against virus-induced cytopathogenicity after 3 to 4 days by MTT assay; format: functional, cell-based
[8] = tested on: Mammalian orthoreovirus 1; assay: Antiviral activity against Reovirus type-1 ATCC VR-214 infected in BHK cells assessed as protection against virus-induced cytopathogenicity after 3 to 4 days by MTT assay; format: functional, cell-based; conditions: Mammalian orthoreovirus 1, ATCC VR-214, BHK; how it was run: as §1
[9] = Cytotoxicity against African green monkey Vero 76 cells assessed as cell viability after 48 to 96 hrs by crystal violet staining; format: cell-based; conditions: chlorocebus sabaeus
[10] = tested on: Coxsackievirus B5; assay: Antiviral activity against Human coxsackievirus B5 ATCC VR-29 infected in African green monkey Vero 76 cells assessed as reduction of virus-plaque formation after 3 days by crystal violet staining; format: functional, organism-based; conditions: Enterovirus B, ATCC VR-29, Vero, 72 h
How it was run: (§2)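 Plaque reduction: Vero-76 at 2x10^5 cells/well grown to confluent monolayers, infected 2 h at 50–100 PFU/well; after removing unadsorbed virus, overlay of D-MEM, 1% inactivated FBS, 0.75% methylcellulose with or without serial compound dilutions; 3 days at 37°C, fixed and stained with crystal violet in 50% ethanol, plaques counted; EC50 by linear regression.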

[11] = tested on: Poliovirus 1; assay: Antiviral activity against Poliovirus type 1 ATCC VR-1562 infected in African green monkey Vero 76 cells assessed as reduction of virus-plaque formation after 2 days by crystal violet staining; format: functional, organism-based; conditions: Enterovirus C, ATCC VR-1562, Vero, 48 h
[12] = tested on: Vaccinia virus; assay: Antiviral activity against Human Vaccinia virus ATCC VR-1549 infected in African green monkey Vero 76 cells assessed as reduction of virus-plaque formation after 3 days by crystal violet staining; format: functional, organism-based; conditions: Orthopoxvirus vaccinia, ATCC VR-1549, Vero, 72 h
[13] = tested on: Human alphaherpesvirus 1; assay: Antiviral activity against Human herpesvirus 1 KOS ATCC VR-1493 infected in African green monkey Vero 76 cells assessed as reduction of virus-plaque formation after 3 days by crystal violet staining; format: functional, organism-based; conditions: Human alphaherpesvirus 1, KOS ATCC VR1493, Vero, 72 h; how it was run: as §2
[14] = tested on: Staphylococcus aureus; assay: Antimicrobial activity against Staphylococcus aureus NCTC 4163 at 400 ug after 18 hrs by disc-diffusion method; format: functional; conditions: NCTC 4163, 18 h, read-out: IZ
How it was run: (§3)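 Disc diffusion on Mueller-Hinton II agar per CLSI; 9 mm paper discs loaded with 400 µg compound from DMSO solution, dried, placed on agar; growth inhibition zone diameter read after 18 h at 35°C.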

[15] = tested on: Staphylococcus aureus; assay: Antimicrobial activity against Staphylococcus aureus ATCC 25923 at 400 ug after 18 hrs by disc-diffusion method; format: functional; conditions: ATCC 25923, 18 h, read-out: IZ; how it was run: as §3
[16] = tested on: Staphylococcus aureus; assay: Antimicrobial activity against Staphylococcus aureus ATCC 6538 at 400 ug after 18 hrs by disc-diffusion method; format: functional; conditions: ATCC 6538, 18 h, read-out: IZ; how it was run: as §3
[17] = tested on: Staphylococcus aureus; assay: Antimicrobial activity against Staphylococcus aureus ATCC 29213 at 400 ug after 18 hrs by disc-diffusion method; format: functional; conditions: ATCC 29213, 18 h, read-out: IZ; how it was run: as §3
[18] = tested on: Staphylococcus epidermidis; assay: Antimicrobial activity against Staphylococcus epidermidis ATCC 12228 at 400 ug after 18 hrs by disc-diffusion method; format: functional; conditions: ATCC 12228, 18 h, read-out: IZ; how it was run: as §3
[19] = tested on: Staphylococcus epidermidis; assay: Antimicrobial activity against Staphylococcus epidermidis ATCC 35984 at 400 ug after 18 hrs by disc-diffusion method; format: functional; conditions: ATCC 35984, 18 h, read-out: IZ; how it was run: as §3
[20] = tested on: Bacillus subtilis; assay: Antimicrobial activity against Bacillus subtilis ATCC 6633 at 400 ug after 18 hrs by disc-diffusion method; format: functional; conditions: ATCC 6633, 18 h, read-out: IZ; how it was run: as §3
[21] = tested on: Bacillus cereus; assay: Antimicrobial activity against Bacillus cereus ATCC 11778 at 400 ug after 18 hrs by disc-diffusion method; format: functional; conditions: ATCC 11778, 18 h, read-out: IZ; how it was run: as §3
[22] = tested on: Enterococcus hirae; assay: Antimicrobial activity against Enterococcus hirae ATCC 10541 at 400 ug after 18 hrs by disc-diffusion method; format: functional; how it was run: as §3
[23] = tested on: Enterococcus faecalis; assay: Antimicrobial activity against Enterococcus faecalis ATCC 29212 at 400 ug after 18 hrs by disc-diffusion method; format: functional; conditions: ATCC 29212, 18 h, read-out: IZ; how it was run: as §3
[24] = tested on: Micrococcus luteus; assay: Antimicrobial activity against Micrococcus luteus ATCC 10240 at 400 ug after 18 hrs by disc-diffusion method; format: functional; conditions: ATCC 10240, 18 h, read-out: IZ; how it was run: as §3
[25] = tested on: Micrococcus luteus; assay: Antimicrobial activity against Micrococcus luteus ATCC 9341 at 400 ug after 18 hrs by disc-diffusion method; format: functional; conditions: ATCC 9341, 18 h, read-out: IZ; how it was run: as §3
[26] = tested on: Proteus vulgaris; assay: Antimicrobial activity against Proteus vulgaris NCTC 4635 at 400 ug after 18 hrs by disc-diffusion method; format: functional; how it was run: as §3
[27] = tested on: Staphylococcus aureus; assay: Antimicrobial activity against Staphylococcus aureus NCTC 4163 after 18 hrs by twofold serial microdilution method; format: functional; conditions: NCTC 4163, 18 h
[28] = tested on: Staphylococcus aureus; assay: Antimicrobial activity against Staphylococcus aureus ATCC 25923 after 18 hrs by twofold serial microdilution method; format: functional; conditions: ATCC 25923, 18 h
[29] = tested on: Staphylococcus aureus; assay: Antimicrobial activity against Staphylococcus aureus ATCC 6538 after 18 hrs by twofold serial microdilution method; format: functional; conditions: ATCC 6538, 18 h
[30] = tested on: Staphylococcus aureus; assay: Antimicrobial activity against Staphylococcus aureus ATCC 29213 after 18 hrs by twofold serial microdilution method; format: functional; conditions: ATCC 29213, 18 h
[31] = tested on: Staphylococcus epidermidis; assay: Antimicrobial activity against Staphylococcus epidermidis ATCC 12228 after 18 hrs by twofold serial microdilution method; format: functional; conditions: ATCC 12228, 18 h
[32] = tested on: Staphylococcus epidermidis; assay: Antimicrobial activity against Staphylococcus epidermidis ATCC 35984 after 18 hrs by twofold serial microdilution method; format: functional; conditions: ATCC 35984, 18 h
[33] = tested on: Mycobacterium tuberculosis; assay: Antimycobacterial activity against Mycobacterium tuberculosis H37Rv ATCC 25618; format: functional
How it was run: (§4)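 Classical test-tube successive-dilution method in Youmans' modification of Proskauer and Beck liquid medium with 10% bovine serum. Inoculum came from 14-day cultures. DMSO stock was 10 mg/mL, diluted geometrically in medium. Tubes were incubated at 37 °C. Concentrations tested were 3.1, 6.2, 12.5, 25, 50 and 100 µg/ml. MIC is the minimum concentration inhibiting growth relative to compound-free tubes.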

[34] = tested on: Mycobacterium tuberculosis; assay: Antimycobacterial activity against drug-sensitive Mycobacterium tuberculosis Spec. 192; format: functional; how it was run: as §4

Row | Structure (SMILES) | CC50 [1] | EC50 [2] | EC50 [3] | CC50 [4] | EC50 [5] | CC50 [6] | EC50 [7] | EC50 [8] | CC50 [9] | EC50 [10] | EC50 [11] | EC50 [12] | EC50 [13] | zone of inhibition at 400 µg/disc [14] | zone of inhibition at 400 µg/disc [15] | zone of inhibition at 400 µg/disc [16] | zone of inhibition at 400 µg/disc [17] | zone of inhibition at 400 µg/disc [18] | zone of inhibition at 400 µg/disc [19] | zone of inhibition at 400 µg/disc [20] | further results
1 | CSCCCNC(=S)Nc1cccc(C(F)(F)F)c1 | 43 µM | > 100 µM | > 43 µM | > 100 µM | > 100 µM | > 100 µM | > 100 µM | > 100 µM | > 100 µM | > 100 µM | > 100 µM | > 100 µM | > 100 µM | 19 mm | 18 mm | 18 mm | 18 mm | 20 mm | 16 mm | 18 mm | zone of inhibition at 400 µg/disc [21]: 19 mm; inhibition zone (IZ) [22]: inactive; zone of inhibition at 400 µg/disc [23]: 13 mm; zone of inhibition at 400 µg/disc [24]: 16 mm; zone of inhibition at 400 µg/disc [25]: 20 mm; inhibition zone (IZ) [26]: inactive; MIC [27]: 32 mg/L (≈ 104 µM); MIC [28]: 32 mg/L (≈ 104 µM); MIC [29]: 32 mg/L (≈ 104 µM); MIC [30]: 32 mg/L (≈ 104 µM); MIC [31]: 32 mg/L (≈ 104 µM); MIC [32]: 64 mg/L (≈ 208 µM); MIC [33]: 50 mg/L (≈ 162 µM); MIC [34]: 100 mg/L (≈ 324 µM)
2 | COc1cccc(NC(=S)Nc2cccc(C(F)(F)F)c2)c1 | 26 µM | > 20 µM | > 26 µM | 52 µM | > 52 µM | 12 µM | > 12 µM | > 12 µM | 20 µM | > 20 µM | > 20 µM | > 20 µM | > 20 µM | 20 mm | 20 mm | 23 mm | 22 mm | 22 mm | 21 mm | 20 mm | zone of inhibition at 400 µg/disc [21]: 19 mm; zone of inhibition at 400 µg/disc ([22]; ATCC 10541, 18 h, read-out: IZ): 12 mm; zone of inhibition at 400 µg/disc [23]: 13 mm; zone of inhibition at 400 µg/disc [24]: 19 mm; zone of inhibition at 400 µg/disc [25]: 24 mm; inhibition zone (IZ) [26]: inactive; MIC [27]: 32 mg/L (≈ 98.1 µM); MIC [28]: 32 mg/L (≈ 98.1 µM); MIC [29]: 32 mg/L (≈ 98.1 µM); MIC [30]: 32 mg/L (≈ 98.1 µM); MIC [31]: 32 mg/L (≈ 98.1 µM); MIC [32]: 32 mg/L (≈ 98.1 µM); MIC [33]: > 100 mg/L; MIC [34]: > 100 mg/L
3 | C[C@@]1(O)[C@H](O)[C@@H](CO)O[C@H]1n1ccc(N)nc1=O |  |  |  |  |  | > 10 µM |  | 16 µM | > 100 µM | 18 µM | 7.3 µM |  |  |  |  |  |  |  |  |  | 
